# Assay results reported in ChEMBL document CHEMBL1122845, “Inhibitors of blood platelet aggregation. Effects of some 1,2-benzisothiazol-3-ones on platelet responsiveness to adenosine diphosphate and collagen” (J Med Chem, 1985).
# pIC50: −log10 of the molar value.
# Tests used:
# Rattus norvegicus [1] = assay: The compound was tested ex vivo at a dose of 0.15 mmol/kg for ADP induced platelet aggregation in rat
# Rattus norvegicus [2] = assay: The compound was tested ex vivo at a dose of 0.15 mmol/kg for collagen induced platelet aggregation in rat; type: functional
# Summary of the method: (§1)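 Male rats (~200 g) or guinea pigs (~300 g), overnight fasted, n=5-10, received compound orally in 1% methylcellulose (5 mL/kg); vehicle-only controls. After 2 h, CO2 kill and vena cava blood into citrate (102 mM rat, 129 mM guinea pig). PRP set to 800000/µL (rat) or 500000/µL (guinea pig). Collagen EC50 (response of 50 mm; max 50 µg/mL) interpolated from a log plot. Dose ratio = treated/control mean EC50; t-test. Pooled PRP sometimes used.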
# Cavia porcellus [3] = assay: The compound was tested ex vivo at a dose of 0.15 mmol/kg for collagen induced platelet aggregation in guinea pig; type: functional
# Summary of the method: as §1
# Cavia porcellus [4] = assay: The compound was tested ex vivo at a dose of 0.15 mmol/kg for ADP induced platelet aggregation in guinea pig
# Cavia porcellus [5] = assay: The compound was tested ex vivo at a dose of 0.08 mmol/kg for collagen induced platelet aggregation in guinea pig; type: functional
# Summary of the method: as §1
# Cavia porcellus [6] = assay: The compound was tested ex vivo at a dose of 0.04 mmol/kg for ADP induced platelet aggregation in guinea pig; type: functional
# Summary of the method: (§2)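 Fasted male rats (~200 g) or guinea pigs (~300 g), n=5-10, dosed orally (5 mL/kg) in 1% methylcellulose; methylcellulose alone as control. Killed with CO2 after 2 h. Vena cava blood citrated (102 mM rat, 129 mM guinea pig); PRP adjusted to 800000/µL (rat) or 500000/µL (guinea pig). EC25 for first-phase ADP aggregation (max 8 µM) interpolated from two 2-fold-spaced ADP levels. Dose ratio = treated/control mean EC25; Student's t-test. Some groups tested as pooled PRP.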
# Rattus norvegicus [7] = assay: The compound was tested ex vivo at a dose of 0.04 mmol/kg for collagen induced platelet aggregation in rat; type: functional
# Summary of the method: as §1
# Homo sapiens = species on record: Homo sapiens; assay: In vitro inhibitory activity against human platelet aggregation in the presence of collagen; type: functional
# Summary of the method: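 Aggregation measured photometrically in human citrated PRP (350000 platelets/µL, stirred at 1100 rpm). Compound or saline preincubated 3 min at 37 °C. Collagen at a just-maximal level chosen for each sample (typically 0.7-1.4 µg/mL). Maximum increase in light transmission measured. IC50 = concentration giving 50% inhibition.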
# Rattus norvegicus [8] = assay: The compound was tested ex vivo at a dose of 0.08 mmol/kg for collagen induced platelet aggregation in rat; type: functional
# Summary of the method: as §1
# Cavia porcellus [9] = assay: The compound was tested ex vivo at a dose of 0.04 mmol/kg for ADP induced platelet aggregation in guinea pig
# Cavia porcellus [10] = assay: The compound was tested ex vivo at a dose of 0.08 mmol/kg for ADP induced platelet aggregation in guinea pig; type: functional
# Summary of the method: as §2
# Cavia porcellus [11] = assay: The compound was tested ex vivo at a dose of 0.15 mmol/kg for ADP induced platelet aggregation in guinea pig; type: functional
# Summary of the method: as §2
# Cavia porcellus [12] = assay: The compound was tested ex vivo at a dose of 0.02 mmol/kg for collagen induced platelet aggregation in guinea pig; type: functional
# Summary of the method: as §1
# Rattus norvegicus [13] = assay: The compound was tested ex vivo at a dose of 0.15 mmol/kg for collagen induced platelet aggregation in rat
# Rattus norvegicus [14] = assay: The compound was tested ex vivo at a dose of 0.08 mmol/kg for ADP induced platelet aggregation in rat; type: functional
# Summary of the method: as §2
# Rattus norvegicus [15] = assay: The compound was tested ex vivo at a dose of 0.04 mmol/kg for ADP induced platelet aggregation in rat; type: functional
# Summary of the method: as §2
collagen EC50 dose ratio (treated/control) (Cavia porcellus [3]),pIC50 (Homo sapiens),SMILES,Activity (Rattus norvegicus [1]),Activity (Rattus norvegicus [2]),Activity (Cavia porcellus [4]),Activity (Cavia porcellus [5]),Activity (Cavia porcellus [6]),Activity (Rattus norvegicus [7]),Activity (Rattus norvegicus [8]),Activity (Cavia porcellus [9]),Activity (Cavia porcellus [10]),Activity (Cavia porcellus [11]),Activity (Cavia porcellus [3]),Activity (Cavia porcellus [12]),Activity (Rattus norvegicus [13]),Activity (Rattus norvegicus [14]),Activity (Rattus norvegicus [15])
>47,–,CCN(CC)CCn1sc2cc(OC)c(OC)cc2c1=O,2.2,1.5,1.1,–,–,–,–,–,–,–,–,–,–,–,–
–,3.06,O=C1C(CC[S+]([O-])c2ccccc2)C(=O)N(c2ccccc2)N1c1ccccc1 (stereo not drawn) [SULFINPYRAZONE],–,1.1,–,6.2,1.1,1.3,1.8,1.1,1.6,1.1,3.2,2.9,1.2,1.2,1
